Inhibition and Activity data for 12 compounds are collected here from ChEMBL document CHEMBL4229458, “Lipid accumulation inhibitory activities of novel isoxazole-based chenodeoxycholic acids: Design, synthesis and preliminary mechanism study” (Bioorg Med Chem Lett, 2018).

Calls of active or inactive are those of the source. The rule behind the calls is not given here.

For data set [1], the system named is 3T3-L1. Description: Inhibition of lipid accumulation in mouse 3T3L1 cells at 10 uM by oil red o staining-based assay. Type of data set: functional. The method, boiled down:
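3T3-L1 preadipocytes differentiated for 6 days into mature adipocytes, then treated at 10 μM. Intracellular lipid stained with Oil Red O and quantified relative to vehicle. Mean ± SD of two independent experiments.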

The subject of data set [2] is 3T3-L1. Description: Cytotoxicity against mouse 3T3L1 cells assessed as decrease in cell viability at 40 uM after 48 hrs by MTT assay. Type of data set: cell-based. Particulars: 3t3-l1, 48 h. The method, boiled down: (§1)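 3T3-L1 preadipocytes given 5, 10, 20 and 40 μM for 48 h, with 1% DMSO as control. Viability measured by MTT. Mean ± SD of two independent experiments.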
(In general: Formazan colour is commonly taken as a measure of viable cells.)

The subject of data set [3] is 3T3-L1. Description: Cytotoxicity against mouse 3T3L1 cells assessed as decrease in cell viability at 10 uM after 48 hrs by MTT assay. Particulars: 3t3-l1, 48 h. The data set is classed as cell-based. The method, boiled down: as §1
In data set [4] the target is T1, Bile acid receptor (Homo sapiens) (UniProt Q96RI1).
T1 sequence (whole entry): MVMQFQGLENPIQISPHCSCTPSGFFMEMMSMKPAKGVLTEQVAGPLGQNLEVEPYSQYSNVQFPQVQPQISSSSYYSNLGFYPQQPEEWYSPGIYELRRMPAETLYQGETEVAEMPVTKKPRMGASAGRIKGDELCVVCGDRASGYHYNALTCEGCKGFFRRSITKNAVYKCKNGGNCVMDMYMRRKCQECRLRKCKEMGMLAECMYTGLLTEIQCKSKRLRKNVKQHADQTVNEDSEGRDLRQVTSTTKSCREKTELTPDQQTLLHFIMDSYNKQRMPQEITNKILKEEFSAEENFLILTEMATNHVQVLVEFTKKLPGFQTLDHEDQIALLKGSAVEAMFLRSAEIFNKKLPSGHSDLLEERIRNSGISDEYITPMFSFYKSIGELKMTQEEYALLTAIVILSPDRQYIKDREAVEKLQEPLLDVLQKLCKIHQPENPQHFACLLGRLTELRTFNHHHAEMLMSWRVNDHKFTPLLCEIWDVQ
Description: Activation of FXR in human HepG2 cells assessed as upregulation of SHP mRNA expression at 10 uM by RT-PCR method. The data set is classed as cell-based. The essentials:
(§2)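 HepG2 cells treated at 10 μM. mRNA of FXR, SHP and SREBP-1c quantified by real-time PCR against vehicle (0.1% DMSO). Mean ± SEM, n = 3.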

In data set [5] the target is T1, Bile acid receptor (Homo sapiens). The experiment in a line: Activation of FXR in human HepG2 cells assessed as upregulation of FXR mRNA expression at 10 uM by RT-PCR method. Type of data set: cell-based. The essentials:
as §2

Data set [6] shares this target. Description: Activation of FXR in human HepG2 cells assessed as downregulation of SREBP-1c mRNA expression at 10 uM by RT-PCR method. Type of data set: cell-based. The method, boiled down:
as §2

The test system of another data set is HepG2. Description: Cytotoxicity against human HepG2 cells assessed as decrease in cell viability at 5 to 80 uM after 48 hrs by MTT assay. Type of data set: cell-based. The settings on record: hepg2, 48 h. The essentials: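 HepG2 cells exposed to 5, 10, 20, 40 and 80 μM for 48 h. Viability read by MTT.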

Consider `Cc1noc(C)c1C(=O)N[C@H]1CC[C@@]2(C)[C@@H](C1)C[C@@H](O)[C@@H]1[C@@H]2CC[C@]2(C)[C@@H]([C@H](C)CCC(=O)O)CC[C@@H]12`, for which, in the data set on 3T3-L1 [1], the inhibition entry was “Active”. Moreover, the Activity result with 3T3-L1 [2] and in the data set with 3T3-L1 [3] was “Non-Toxic” throughout.
Regarding `C[C@H](CCC(=O)O)[C@H]1CC[C@H]2[C@@H]3[C@H](O)C[C@@H]4C[C@H](O)CC[C@]4(C)[C@H]3CC[C@]12C`, in the data set with 3T3-L1 [1], the inhibition result is “Active”.
For `Cc1noc(C)c1C(=O)N[C@H]1CC[C@@]2(C)[C@@H](C1)C[C@@H](O)[C@@H]1[C@@H]2CC[C@]2(C)[C@@H]([C@H](C)CCC(=O)Nc3cccc(Cl)c3)CC[C@@H]12`, the inhibition result in the data set on 3T3-L1 [1] is “Active”. The Activity result in the data set on 3T3-L1 [2] and in the data set with 3T3-L1 [3] was “Non-Toxic” throughout.
Consider `Cc1noc(C)c1C(=O)N[C@H]1CC[C@@]2(C)[C@@H](C1)C[C@@H](O)[C@@H]1[C@@H]2CC[C@]2(C)[C@@H]([C@H](C)CCC(=O)Nc3ccc(F)cc3)CC[C@@H]12`, for which, in the data set on 3T3-L1 [1], the inhibition entry was “Active”. Besides, the Activity entry in the data set on 3T3-L1 [2] and in the data set with 3T3-L1 [3] was “Non-Toxic” each time.
With `COC(=O)CC[C@@H](C)[C@H]1CC[C@H]2[C@@H]3[C@H](O)C[C@@H]4C[C@@H](NC(=O)c5c(C)noc5C)CC[C@]4(C)[C@H]3CC[C@]12C`, in the data set with 3T3-L1 [1], the inhibition result is “Active”. The Activity result with 3T3-L1 [2] and in the data set on 3T3-L1 [3] was “Non-Toxic” throughout.
`Cc1noc(C)c1C(=O)N[C@H]1CC[C@@]2(C)[C@@H](C1)C[C@@H](O)[C@@H]1[C@@H]2CC[C@]2(C)[C@@H]([C@H](C)CCC(=O)NCC(=O)O)CC[C@@H]12`: in the data set with 3T3-L1 [1], the inhibition entry was “Active”. The Activity entry in the data set on 3T3-L1 [2] and with 3T3-L1 [3] was “Non-Toxic” in each case.
As for `Cc1noc(C)c1C(=O)N[C@H]1CC[C@@]2(C)[C@@H](C1)C[C@@H](O)[C@@H]1[C@@H]2CC[C@]2(C)[C@@H]([C@H](C)CCC(N)=O)CC[C@@H]12`, the inhibition result in the data set with 3T3-L1 [1] is “Active”. In addition, the Activity entry in the data set with 3T3-L1 [2] and with 3T3-L1 [3] was “Non-Toxic” each time.
Regarding `CNC(=O)CC[C@@H](C)[C@H]1CC[C@H]2[C@@H]3[C@H](O)C[C@@H]4C[C@@H](NC(=O)c5c(C)noc5C)CC[C@]4(C)[C@H]3CC[C@]12C`, the outcome in data set [4], in data set [5] and in data set [6] was Active. The compound also yielded an inhibition at 10 µM in the data set with 3T3-L1 [1] of 30.5%. In addition, the Activity entry with 3T3-L1 [2], in the data set with HepG2 and with 3T3-L1 [3] was “Non-Toxic” each time.
Take `CC(C)c1onc(-c2c(Cl)cccc2Cl)c1COc1ccc(/C=C/c2cccc(C(=O)O)c2)c(Cl)c1`: the outcome in data set [4], in data set [5] and in data set [6] was Active. Also, the Activity entry in the data set with HepG2 was “Non-Toxic”.
For `CCNC(=O)CC[C@@H](C)[C@H]1CC[C@H]2[C@@H]3[C@H](O)C[C@@H]4C[C@@H](NC(=O)c5c(C)noc5C)CC[C@]4(C)[C@H]3CC[C@]12C`, in the data set with 3T3-L1 [1], the inhibition entry was “Active”. Besides, the Activity result in the data set on 3T3-L1 [2] and in the data set on 3T3-L1 [3] was “Non-Toxic” throughout.
With `Cc1noc(C)c1C(=O)N[C@H]1CC[C@@]2(C)[C@@H](C1)C[C@@H](O)[C@@H]1[C@@H]2CC[C@]2(C)[C@@H]([C@H](C)CCC(=O)Nc3ccc(Cl)cc3)CC[C@@H]12`, the inhibition entry in the data set on 3T3-L1 [1] is “Active”. Besides, the Activity entry in the data set with 3T3-L1 [2] and in the data set with 3T3-L1 [3] was “Non-Toxic” in each case.
With `CC(=O)Nc1ccc(NC(=O)CC[C@@H](C)[C@H]2CC[C@H]3[C@@H]4[C@H](O)C[C@@H]5C[C@@H](NC(=O)c6c(C)noc6C)CC[C@]5(C)[C@H]4CC[C@]23C)cc1`, in the data set on 3T3-L1 [1], the inhibition result was “Active”. The Activity entry in the data set with 3T3-L1 [2] is on record as “Toxic”; in the data set with 3T3-L1 [3], “Non-Toxic”.

As usually defined, the inhibition is the percentage by which the read-out fell short of the control.
